Here are results for four compounds from ChEMBL document CHEMBL1124865, “Synthesis and biological evaluation of a series of parenteral 3'-quaternary ammonium cephalosporins” (J Med Chem, 1990).

The half-life is the time needed for the level to fall by half in the phase considered. A high value points to slow loss. One may read the ED50 as the dose that gives a 50% effect, or the effect in half of the subjects.

≈ marks a conversion by molar mass, not a printed value.

Data set [1] can be described thus: Terminal half life in dogs at the dose of 60 mg/kg. The class given is ADME, organism-based, Canis lupus familiaris. The following applies: dog, in vivo. Further details: dose 60 mg/kg. In a few lines:
(§1)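 Overnight-fasted female mongrel dogs with a Foley bladder catheter; bolus into the cephalic vein. Plasma and urine collected before dosing and over 24 h after. Antibacterial activity measured by microbiological assay.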

The subject of the next data set is Canis familiaris. Briefly: Percent of dose in dogs urine at the dose of 60 mg/kg. The class given is functional, Canis lupus familiaris. The procedure, abridged: as §1
Data set [2] deals with Enterobacter cloacae. The data set is described as follows: Antibacterial activity against Enterobacter cloacae 265A. It is filed as functional. The following applies: Enterobacter cloacae; read-out: MIC.
Data set [3] concerns Escherichia coli. Briefly: Antibacterial activity against Escherichia coli EC14. The class given is functional. The settings on record: Escherichia coli; read-out: MIC.
The subject of data set [4] is Enterobacter cloacae. Briefly: Antibacterial activity against Enterobacter cloacae EB5. The class given is functional. The settings on record: Enterobacter cloacae; read-out: MIC.
Data set [5] relates to Escherichia coli. The data set is described as follows: Antibacterial activity against Escherichia coli TEM. It is filed as functional. The settings on record: Escherichia coli; read-out: MIC.
Data set [6] deals with Klebsiella pneumoniae. The data set is described as follows: microbe, parasite or virus in culture. The settings on record: Klebsiella pneumoniae; read-out: MIC. The class given is functional.
The subject of data set [7] is Klebsiella pneumoniae. Briefly: Antibacterial activity against Klebsiella pneumoniae X26. The class given is functional. The settings on record: Klebsiella pneumoniae; read-out: MIC.
Data set [8] deals with Pseudomonas aeruginosa. Briefly: Antibacterial activity against Pseudomonas aeruginosa X528. It is filed as functional. The settings on record: Pseudomonas aeruginosa; read-out: MIC.
The subject of data set [9] is Pseudomonas aeruginosa. The data set is described as follows: Antibacterial activity against Pseudomonas aeruginosa PS18. It is filed as functional. The following applies: Pseudomonas aeruginosa; read-out: MIC.
Data set [10] concerns Staphylococcus aureus. Briefly: Antibacterial activity against penicillin G resistance Staphylococcus aureus. The settings on record: Staphylococcus aureus; read-out: MIC. The class given is functional.
Data set [11] has as its system Staphylococcus aureus. Briefly: Antibacterial activity against penicillin G susceptible Staphylococcus aureus. The class given is functional. The settings on record: Staphylococcus aureus; read-out: MIC.
Another data set has as its system Streptococcus pneumoniae. Briefly: Antibacterial activity against Streptococcus pneumoniae. It is filed as functional. The settings on record: Streptococcus pneumoniae; read-out: MIC.
A further data set relates to Serratia marcescens. Briefly: Antibacterial activity against Serratia marcescens SE3. The class given is functional. The following applies: Serratia marcescens; read-out: MIC.
The next data set relates to Streptococcus pyogenes. The data set is described as follows: Antibacterial activity against Streptococcus pyogenes. It is filed as functional. The settings on record: Streptococcus pyogenes; read-out: MIC.
The next data set deals with Enterococcus faecium. The data set is described as follows: Antibacterial activity against Enterococcus faecium. It is filed as functional. The settings on record: Enterococcus faecium; read-out: MIC.
Data set [12] has as its system Escherichia coli. Briefly: In vitro relative hydrolysis rate against Escherichia coli IIIa. The class given is functional. In a few lines:
(§2)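 Spectrophotometric hydrolysis at 265 nm, substrate exposed to partially purified cell-free β-lactamase preparations; rate expressed as percentage of the cephaloridine rate.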

Data set [13] has as its system Enterobacter cloacae. Briefly: In vitro relative hydrolysis rate against Enterobacter Ia. It is filed as functional. In a few lines:
as §2

Data set [14] relates to Klebsiella pneumoniae. The data set is described as follows: In vitro relative hydrolysis rate against Klebsiella IV. It is filed as functional. In a few lines:
as §2

Data set [15] concerns Pseudomonas aeruginosa. Briefly: In vivo efficacy against Pseudomonas aeruginosa infected mice treated at 1 hr and 5 hr post infection. The settings on record: Pseudomonas aeruginosa; read-out: ED50. It is filed as functional.
Data set [16] relates to Staphylococcus aureus. The data set is described as follows: In vivo efficacy against Staphylococcus aureus infected mice treated at 1 hr and 5 hr post infection. It is filed as functional. The settings on record: Staphylococcus aureus; read-out: ED50.
In data set [17] the test system is Escherichia coli. The data set is described as follows: In vivo efficacy against Escherichia coli infected mice treated at 1 hr and 5 hr post infection. The following applies: Escherichia coli; read-out: ED50. The class given is functional.
In data set [18] the test system is Escherichia coli. The data set is described as follows: In vivo efficacy against Escherichia coli infections in mice. The settings on record: Escherichia coli; read-out: MIC. It is filed as functional.
For data set [19], the system named is Pseudomonas aeruginosa. The data set is described as follows: In vivo efficacy against Pseudomonas aeruginosa infections in mice. The class given is functional. The settings on record: Pseudomonas aeruginosa; read-out: MIC.
In data set [20] the test system is Staphylococcus aureus. The data set is described as follows: In vivo efficacy against Staphylococcus aureus infections in mice. The class given is functional. The following applies: Staphylococcus aureus; read-out: MIC.
The subject of data set [21] is Pseudomonas aeruginosa. The data set is described as follows: In vitro relative hydrolysis rate against Pseudomonas Id. The class given is functional. In a few lines:
as §2

The test system of data set [22] is Staphylococcus aureus. Briefly: In vitro relative hydrolysis rate against Staphylococcus aureus. The class given is functional. The procedure, abridged:
as §2

Take `CO/N=C(\C(=O)N[C@@H]1C(=O)N2C(C(=O)[O-])=C(C[n+]3ccc4sc(C)cc4c3)CS[C@H]12)c1csc(N)n1`: in data set [1], the half-life was 1.67 h. In addition, the “Percent of dose recovered in urine” value in the data set with Canis familiaris came to 64%. For the same compound, the MIC in the data set with Enterobacter cloacae [2] was 4 µg/mL (≈ 7.34 µM); in the data set on Escherichia coli [3], 0.015 µg/mL (≈ 0.0275 µM); in the data set with Enterobacter cloacae [4], 0.06 µg/mL (≈ 0.11 µM); in the data set with Escherichia coli [5], 0.015 µg/mL (≈ 0.0275 µM); with Klebsiella pneumoniae [6] it was 1 µg/mL (≈ 1.84 µM); with Klebsiella pneumoniae [7] it was less than 0.008 µg/mL. Also, the MIC in the data set on Pseudomonas aeruginosa [8] is 2 µg/mL (≈ 3.67 µM); in the data set on Pseudomonas aeruginosa [9] it was 8 µg/mL (≈ 14.7 µM); in the data set with Staphylococcus aureus [10], 4 µg/mL (≈ 7.34 µM); in the data set on Staphylococcus aureus [11], 0.5 µg/mL (≈ 0.918 µM); in the data set on Streptococcus pneumoniae, less than 0.008 µg/mL; in the data set on Serratia marcescens, 0.06 µg/mL (≈ 0.11 µM). Moreover, the MIC was less than 0.008 µg/mL with Streptococcus pyogenes and more than 128 µg/mL in the data set on Enterococcus faecium.

For `CO/N=C(\C(=O)N[C@@H]1C(=O)N2C(C(=O)[O-])=C(C[n+]3cccc4ccccc43)CS[C@H]12)c1csc(N)n1`, the Hydrolysis rate with Escherichia coli [12] stood at 0.2; in the data set with Enterobacter cloacae [13], 0.1; in the data set on Klebsiella pneumoniae [14], 0.8; in the data set with Pseudomonas aeruginosa [21], 0.1; in the data set with Staphylococcus aureus [22], 8.4. The MIC with Enterobacter cloacae [2] was 4 µg/mL (≈ 7.63 µM); in the data set on Escherichia coli [3], 0.03 µg/mL (≈ 0.0572 µM); in the data set with Enterobacter cloacae [4] it was 0.125 µg/mL (≈ 0.238 µM); with Escherichia coli [5] it was 0.015 µg/mL (≈ 0.0286 µM); in the data set on Klebsiella pneumoniae [6] it was 2 µg/mL (≈ 3.81 µM); with Klebsiella pneumoniae [7], 0.015 µg/mL (≈ 0.0286 µM). The MIC with Escherichia coli [18] amounted to 0.03 µg/mL (≈ 0.0572 µM); in the data set with Pseudomonas aeruginosa [19], 8 µg/mL (≈ 15.3 µM); with Staphylococcus aureus [20], 0.5 µg/mL (≈ 0.953 µM); in the data set with Pseudomonas aeruginosa [8], 2 µg/mL (≈ 3.81 µM); in the data set on Pseudomonas aeruginosa [9], 4 µg/mL (≈ 7.63 µM); with Staphylococcus aureus [10] it was 1 µg/mL (≈ 1.91 µM). The MIC was determined as 0.5 µg/mL (≈ 0.953 µM) in the data set on Staphylococcus aureus [11]; 0.015 µg/mL (≈ 0.0286 µM) in the data set with Streptococcus pneumoniae; 0.125 µg/mL (≈ 0.238 µM) with Serratia marcescens; 0.015 µg/mL (≈ 0.0286 µM) in the data set on Streptococcus pyogenes; 128 µg/mL (≈ 244 µM) in the data set on Enterococcus faecium. For the same compound, the 50% effective dose (ED50) in the data set with Pseudomonas aeruginosa [15] is 9.5 mg/kg; in the data set with Staphylococcus aureus [16], 0.4 mg/kg; in the data set on Escherichia coli [17], 0.04 mg/kg.

In the case of `CO/N=C(\C(=O)N[C@@H]1C(=O)N2C(C(=O)[O-])=C(C[n+]3ccc4ccccc4c3)CS[C@H]12)c1csc(N)n1`, the Hydrolysis rate amounted to 0.2 in the data set on Escherichia coli [12]; 0.3 in the data set with Enterobacter cloacae [13]; 2.8 in the data set on Klebsiella pneumoniae [14]; 0.1 in the data set on Pseudomonas aeruginosa [21]; 9.3 in the data set with Staphylococcus aureus [22]. The MIC in the data set with Enterobacter cloacae [2] turned out to be 8 µg/mL (≈ 15.3 µM); in the data set on Escherichia coli [3] it was 0.015 µg/mL (≈ 0.0286 µM); in the data set on Enterobacter cloacae [4], 0.06 µg/mL (≈ 0.114 µM); in the data set on Escherichia coli [5] it was 0.03 µg/mL (≈ 0.0572 µM); in the data set on Klebsiella pneumoniae [6] it was 2 µg/mL (≈ 3.81 µM); in the data set with Klebsiella pneumoniae [7], 0.015 µg/mL (≈ 0.0286 µM). For the same compound, the MIC with Escherichia coli [18] worked out at 0.015 µg/mL (≈ 0.0286 µM); in the data set with Pseudomonas aeruginosa [19], 8 µg/mL (≈ 15.3 µM); with Staphylococcus aureus [20], 1 µg/mL (≈ 1.91 µM); with Pseudomonas aeruginosa [8] it was 2 µg/mL (≈ 3.81 µM); in the data set on Pseudomonas aeruginosa [9], 4 µg/mL (≈ 7.63 µM); with Staphylococcus aureus [10] it was 1 µg/mL (≈ 1.91 µM). In addition, the MIC with Staphylococcus aureus [11] was 1 µg/mL (≈ 1.91 µM); in the data set with Streptococcus pneumoniae, 0.015 µg/mL (≈ 0.0286 µM); with Serratia marcescens it was 0.06 µg/mL (≈ 0.114 µM); with Streptococcus pyogenes it was less than 0.008 µg/mL; with Enterococcus faecium, 128 µg/mL (≈ 244 µM). The ED50 in the data set with Pseudomonas aeruginosa [15] is 9 mg/kg; in the data set on Staphylococcus aureus [16] it was 0.4 mg/kg; in the data set on Escherichia coli [17], 0.04 mg/kg.

As to `CO/N=C(\C(=O)N[C@@H]1C(=O)N2C(C(=O)[O-])=C(C[n+]3ccc4ccsc4c3)CS[C@H]12)c1csc(N)n1`, the Hydrolysis rate in the data set with Escherichia coli [12] was determined as 0.2; with Enterobacter cloacae [13] it was 0.7; in the data set on Klebsiella pneumoniae [14], 6.9; with Pseudomonas aeruginosa [21], 0.4; with Staphylococcus aureus [22], 7.1. In addition, the MIC in the data set with Enterobacter cloacae [2] amounted to 8 µg/mL (≈ 15.1 µM); in the data set with Escherichia coli [3] it was 0.015 µg/mL (≈ 0.0283 µM); in the data set on Enterobacter cloacae [4] it was 0.06 µg/mL (≈ 0.113 µM); with Escherichia coli [5], 0.03 µg/mL (≈ 0.0565 µM); in the data set on Klebsiella pneumoniae [6], 4 µg/mL (≈ 7.54 µM); with Klebsiella pneumoniae [7], 0.015 µg/mL (≈ 0.0283 µM). In addition, the MIC in the data set with Escherichia coli [18] was less than 0.008 µg/mL; in the data set with Pseudomonas aeruginosa [19] it was 4 µg/mL (≈ 7.54 µM); with Staphylococcus aureus [20], 1 µg/mL (≈ 1.88 µM); in the data set with Pseudomonas aeruginosa [8], 2 µg/mL (≈ 3.77 µM); in the data set with Pseudomonas aeruginosa [9], 4 µg/mL (≈ 7.54 µM); with Staphylococcus aureus [10], 4 µg/mL (≈ 7.54 µM). Further, the MIC is 1 µg/mL (≈ 1.88 µM) with Staphylococcus aureus [11]; less than 0.008 µg/mL in the data set on Streptococcus pneumoniae; 0.03 µg/mL (≈ 0.0565 µM) in the data set on Serratia marcescens; less than 0.008 µg/mL with Streptococcus pyogenes; more than 128 µg/mL in the data set on Enterococcus faecium. Also, the figures for the ED50 in the data set with Pseudomonas aeruginosa [15], in the data set on Staphylococcus aureus [16] and in the data set with Escherichia coli [17] were 9.5 mg/kg, 0.4 mg/kg and 0.02 mg/kg, respectively.
